Laboratory results from ChEMBL document CHEMBL1149821, “Antimycobacterial activity of diphenylpyraline derivatives” (Eur J Med Chem, 2008).
≈ marks a conversion by molar mass, not a printed value.

Assays:
[1] = tested on: Mycobacterium tuberculosis; assay: Antimicrobial activity against Mycobacterium tuberculosis H37Rv at 6.25 ug/ml by alamar blue assay; assay type: functional
Method in brief: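 M. tuberculosis H37Rv (ATCC 27294) tested in the TAACF screening program by microplate Alamar Blue assay (MABA) at a single concentration of 6.25; read-out was percent growth inhibition.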

[2] = Cytotoxicity against HEK293 cells by MTT assay; assay type: cell-based; details: human, read-out: LC50 (the source's name)
Method in brief: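 HEK-293 cells seeded at 12 000 cells/well in DMEM with 10% FCS at 37 °C, 5% CO₂. After 48 h, half the medium was renewed. Hydrochloride salts in 17% glycerine/33% DMSO/50% water were added; vehicle served as control. After 72 h, MTT was added for 3 h, then formazan was solubilised with 10% SDS/0.01 M HCl. A544 (reference 640 nm) was read, and LC50 came from a Boltzmann sigmoidal fit.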

[3] = tested on: Mycobacterium tuberculosis; assay: Antimicrobial activity against Mycobacterium tuberculosis H37Rv by alamar blue assay; assay type: functional
Method in brief: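 M. tuberculosis H37Rv (ATCC 27294) microplate Alamar Blue assay (MABA), run within the TAACF screening program.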

Compound | inhibition at 6.25 µg/mL [1] [%] | CC50 [2] [µg/mL] | MIC [3] [µg/mL]
CN1CCC(OC(c2ccc(Cl)cc2)c2ccc(Cl)cc2)CC1 | 65 | 25.5 (≈ 72.7 µM) | –
Clc1ccc(C(OC2CCN(CCc3ccccc3)CC2)c2ccc(Cl)cc2)cc1 | 56 | 17.3 (≈ 39.2 µM) | –
c1ccc(CCN2CCC(OC(c3ccccc3)c3ccccc3)CC2)cc1 | 8 | 14.9 (≈ 40.2 µM) | –
CC(C)[C@H]1C[C@@H](OC(c2ccccc2)c2ccccc2)CCN1CCc1ccccc1 (racemic) | 0 | 62.8 (≈ 152 µM) | –
CN1CCC(OC(c2ccccc2)c2ccccc2)CC1(C)C (racemic) | 18 | 105 (≈ 338 µM) | –
CC1(C)C[C@@H](OC(c2ccccc2)c2ccccc2)CCN1c1ccccc1 (racemic) | 3 | 65.1 (≈ 175 µM) | –
CC(C)[C@H]1C[C@@H](OC(c2ccc(Cl)cc2)c2ccc(Cl)cc2)CCN1C (racemic) | 74 | 17.9 (≈ 45.7 µM) | –
CC(C)[C@H]1C[C@@H](OC(c2ccc(Cl)cc2)c2ccc(Cl)cc2)CCN1CCc1ccccc1 (racemic) | 0 | 76.5 (≈ 158 µM) | –
CC(C)[C@H]1C[C@@H](OC(c2ccccc2)c2ccccc2)CCN1C (relative stereo) | 68 | 98.1 (≈ 303 µM) | –
c1ccc(C(O[C@H]2CCN(c3ccccc3)[C@@H](c3ccccc3)C2)c2ccccc2)cc1 (relative stereo) | 39 | 77.8 (≈ 185 µM) | –
c1ccc(C(O[C@H]2CCN(c3ccccc3)[C@H](c3ccccc3)C2)c2ccccc2)cc1 (relative stereo) | 75 | 112 (≈ 266 µM) | –
CC(C)[C@@H]1C[C@@H](OC(c2ccccc2)c2ccccc2)CCN1C (relative stereo) | 12 | 69.4 (≈ 215 µM) | –
CC(C)[C@H]1C[C@@H](OC(c2ccccc2)c2ccccc2)CCN1c1ccccc1 (relative stereo) | 36 | 69.4 (≈ 180 µM) | –
CC(C)[C@@H]1C[C@@H](OC(c2ccccc2)c2ccccc2)CCN1c1ccccc1 (relative stereo) | 7 | 97.1 (≈ 252 µM) | –
CN1CCC(OC(c2ccccc2)c2ccccc2)CC1.Cl [DIPHENYLPYRALINE HYDROCHLORIDE] | 5 | 108 | 64
NNC(=O)c1ccncc1 [ISONIAZID] | > 99 | > 576 | –
